proCasp7 act: activates human procaspase-7, counter-screen for procaspase-3 activators; recombinant procaspase-7, Ac-DEVD-pNA absorbance 405 nm; D23A/D198A/D206A triple mutant, cannot self-cleave; scale: DMSO 0, 5 µM enzyme 100; activation, % at 8.5 µM; 330,000 tested, 0.093% active; AID 463210;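 active = percent activation above the screen-wide mean plus 3 SD, cut at about 25% in these data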
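Detection: p-Nitroaniline absorbance at 405 nm, read at 0 and 120 min; system: Uncleavable procaspase-7 mutant enzyme; evaluation: % activation from two-timepoint absorbance difference, scaled to controls; times: 1 h enzyme–compound preincubation and 2 h substrate reaction, both 25 °C; buffer or medium: Zinc-free HEPES pH 7.4 with 300 mM NaCl, 0.01% Triton X-100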
GAA850 FXN act: frataxin GAA850 promoter activation; HEK293 lucGAA850 FXN promoter luciferase reporter, 24 h; percent of 10 µM SAHA response; activation, % at 6 µM; 360,000 tested, 0.56% active; AID 540364;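 active = activation above the average of all compounds screened plus 3 SD, cutoff fixed separately per campaign, cut at about 7.5% in these data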;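 also: 0% = DMSO wells and 100% = 10 µM SAHA wells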
proCasp3 act: activators of human procaspase-3; P42574; recombinant procaspase-3 D3A, Ac-DEVD-pNA absorbance 405 nm; activation, % at 8.5 µM; 330,000 tested, 0.11% active; AID 463141;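 active = activation above the mean of all tested compounds plus 3 SD, cut at about 21% in these data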;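 also: 0% = DMSO alone and 100% = DMSO wells spiked with extra 5 µM PC-3 D3A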
Target sequence (P42574 whole entry D9A/D28A/D175A): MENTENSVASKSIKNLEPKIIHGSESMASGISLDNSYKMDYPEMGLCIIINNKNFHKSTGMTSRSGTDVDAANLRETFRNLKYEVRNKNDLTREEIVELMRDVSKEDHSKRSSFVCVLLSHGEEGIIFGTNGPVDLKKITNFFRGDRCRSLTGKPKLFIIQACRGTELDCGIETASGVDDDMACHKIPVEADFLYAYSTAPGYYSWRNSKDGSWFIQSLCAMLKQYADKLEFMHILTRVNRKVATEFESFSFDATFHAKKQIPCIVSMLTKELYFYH
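Test system: Procaspase-3 D3A mutant; medium: Zinc-free HEPES/NaCl buffer with 0.01% Triton X-100 at pH 7.4; reagent: DEVD-pNA substrate; doses: one concentration, 8.5 µM nominal, 0.8% DMSO; times: 1 h preincubation plus 2 h reaction at 25 °C; signal: Epi-absorbance at 405 nm of released p-nitroaniline, 0 and 120 min; replicates: singlicate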
GAA30 FXN cntr: GAA30 FXN promoter activation counter-screen; shares compounds with GAA850 FXN act; HEK293 lucGAA30 FXN promoter luciferase, 24 h; DMSO = 0%, 5 µM ipriflavone = 100%; activation, % at 6 µM; 1,900 tested, 66% active;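 active = mean activation above the mean of solvent-only control wells plus 3 SD, cut at about 22% in these data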;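 also: counterscreen of GAA850 promoter hits where activity marks nonselective or luminescence artifacts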
FXN GAA850 conf: confirmation of GAA850 frataxin (FXN) promoter activators; 1,900 tested, 86% active; shares compounds with GAA850 FXN act; AID 588351; HEK293 lucGAA850 FXN promoter luciferase reporter, 24 h; 100% = activation by SAHA; activation, % at 6 µM;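 active = mean activation above a set limit taken from the primary screen, cut at about 8% in these data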;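 also: 0% = DMSO wells and 100% = 10 µM SAHA wells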
The depositor's hits bear a star. The list is not random: actives were taken first. Their share in the collection is about 0.7%.

COCC(=O)NCc1nc2ccccc2[nH]1 was read as proCasp7 act 9.2, GAA850 FXN act -0.7 and proCasp3 act 10.2.
COCC(=O)NCCc1nc2ccccc2[nH]1 was read as proCasp7 act -3.8, GAA850 FXN act 16.5*, proCasp3 act 8.0, GAA30 FXN cntr 22.4* and FXN GAA850 conf 7.9*.
For CN(C)c1ccc(C(C(=O)NCc2ccccc2)N(Cc2cccnc2)C(=O)c2snc(C(N)=O)c2N)cc1 (stereo unspecified) the results were GAA850 FXN act -8.5.
For CCN(C[C@H]1N[C@@](C)(C(=O)OC)[C@H]2C(=O)N(Cc3ccccc3)C(=O)[C@@H]12)C(=O)Nc1ccccc1 the results were proCasp7 act 5.6, GAA850 FXN act 6.6 and proCasp3 act 0.4.
`CCn1c(=S)sc2c(=O)n(CC(=O)NCCCc3ccccc3)c(C)nc21` gave proCasp7 act 9.6, GAA850 FXN act 0.4 and proCasp3 act 1.1.
`O=C(Oc1ccccc1Cl)C1CCN(C(=O)c2ccc(F)cc2)CC1` gave proCasp7 act 6.3, GAA850 FXN act -0.6 and proCasp3 act -3.0.
`Cc1ccc(S(=O)(=O)N2CCOCC2)cc1NC(=O)CN1C(=O)NC2(CCCC2)C1=O` gave proCasp7 act 0.7, GAA850 FXN act 1.7 and proCasp3 act 5.7.
Nc1cc([N+](=O)[O-])cc2oc(-c3ccccc3)cc12 was read as proCasp7 act 2.7, GAA850 FXN act 8.2*, proCasp3 act 4.4, GAA30 FXN cntr 93.5* and FXN GAA850 conf 32.9*.
`C[C@H](NCc1c[nH]c2ccccc12)c1ccccc1` gave proCasp7 act 3.1, GAA850 FXN act -1.7 and proCasp3 act 3.7.
`O=C(c1cc2cc(Cl)ccc2[nH]1)N1CCN(C(=O)c2ccco2)CC1` gave proCasp7 act 4.1, GAA850 FXN act 2.4 and proCasp3 act 13.2.
`Cc1cc(-c2nnco2)c(C)n1-c1ccc(F)cc1` gave proCasp7 act 1.4, GAA850 FXN act 7.7*, proCasp3 act 2.5, GAA30 FXN cntr 53.0* and FXN GAA850 conf 22.0*.
COc1ccc(OC)c(-c2cc(C(=O)Nc3c(C)nn(Cc4ccc(Cl)cc4)c3C)no2)c1 was read as proCasp7 act 0.1, GAA850 FXN act 2.9 and proCasp3 act 7.6.
Screening Cc1cccc(NC(=O)CCNC(=O)c2ccc(Br)cc2)c1 returned proCasp7 act -7.2, GAA850 FXN act 0.9 and proCasp3 act 5.5.
Screening Cc1ccccc1NC(=O)Cc1nc(COC(=O)c2nccnc2N)cs1 returned GAA850 FXN act -3.2.
Screening O=[N+]([O-])/C=C\c1ccc(N2CCCC2)c(F)c1 returned GAA850 FXN act 8.6*, GAA30 FXN cntr 18.5 and FXN GAA850 conf 31.2*.
For CSc1ccccc1C(=O)OCC(=O)Nc1c(C)n(C)n(-c2ccccc2)c1=O the results were GAA850 FXN act -0.5.
CC(=O)N1CCN(C(=O)CSc2nnc(C)n2-c2ccccc2)CC1 was read as proCasp7 act -4.5, GAA850 FXN act 1.5 and proCasp3 act -4.4.
For COc1ccc(CNS(=O)(=O)NCc2ccc(C)cc2)cc1OC the results were proCasp7 act -18.1, GAA850 FXN act -0.7 and proCasp3 act 1.7.
Cc1ccc(C)c(NC(=O)CSc2nnc(-c3ccccc3)o2)c1 was read as proCasp7 act 0.2, GAA850 FXN act 1.3 and proCasp3 act 2.5.
Screening CC(C)CNC(=O)c1cccc(NC(=O)COc2ccc([N+](=O)[O-])cc2)c1 returned proCasp7 act 3.1, GAA850 FXN act 0.5 and proCasp3 act 0.4.

Compound activity from PubChem BioAssay.
